{"source": "ChEMBL document CHEMBL3352070", "about": "“Dammarane triterpenes as potential SIRT1 activators from the leaves of Panax ginseng” (J Nat Prod, 2014)", "key": {"[1]": {"molecular_target": "T1, NAD-dependent protein deacetylase sirtuin-1 (Homo sapiens) (UniProt Q96EB6)", "T1 sequence (whole entry)": "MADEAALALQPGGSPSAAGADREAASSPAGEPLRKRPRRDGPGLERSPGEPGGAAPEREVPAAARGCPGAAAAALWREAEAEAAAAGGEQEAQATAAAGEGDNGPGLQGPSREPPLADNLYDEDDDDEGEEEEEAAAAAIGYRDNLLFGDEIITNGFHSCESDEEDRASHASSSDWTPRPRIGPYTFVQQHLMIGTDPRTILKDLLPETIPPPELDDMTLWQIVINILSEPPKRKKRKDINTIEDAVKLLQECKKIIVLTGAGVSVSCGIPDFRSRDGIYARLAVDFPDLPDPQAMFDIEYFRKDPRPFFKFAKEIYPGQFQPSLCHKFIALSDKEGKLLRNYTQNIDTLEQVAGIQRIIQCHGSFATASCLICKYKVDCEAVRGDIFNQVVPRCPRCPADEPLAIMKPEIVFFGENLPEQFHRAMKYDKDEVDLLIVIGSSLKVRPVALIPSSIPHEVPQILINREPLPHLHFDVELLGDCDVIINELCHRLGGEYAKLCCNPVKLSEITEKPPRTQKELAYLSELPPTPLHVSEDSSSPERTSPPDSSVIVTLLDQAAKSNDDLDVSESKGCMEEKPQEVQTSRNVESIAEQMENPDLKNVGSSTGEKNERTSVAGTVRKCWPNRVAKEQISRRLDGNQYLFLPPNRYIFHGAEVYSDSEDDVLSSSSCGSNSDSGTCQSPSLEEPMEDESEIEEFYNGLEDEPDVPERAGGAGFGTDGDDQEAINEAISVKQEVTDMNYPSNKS", "test": "Activation of flag-tagged SIRT1 (unknown origin) expressed in HEK293 cells after 12 hrs by SIRT1-p53 luciferase reporter gene based assay", "type": "cell-based"}, "[2]": {"molecular_target": "T1, NAD-dependent protein deacetylase sirtuin-1 (Homo sapiens)", "test": "Activation of flag-tagged SIRT1 (unknown origin) expressed in HEK293 cells at 2.5 to 5 ug/mL after 12 hrs by SIRT1-p53 luciferase reporter gene based assay", "type": "cell-based"}, "HEK293": {"tested_on": "HEK293", "test": "Toxicity against HEK293 cells at 10 to 20 ug/ml", "type": "cell-based", "conditions": "human"}, "[3]": {"molecular_target": "T1, NAD-dependent protein deacetylase sirtuin-1 (Homo sapiens)", "test": "Activation of SIRT1 (unknown origin) expressed in HEK293 cells assessed as increase in NAD+/NADH ratio at 2.5 to 5 ug/mL after 12 hrs", "type": "cell-based", "in_short": "(§1)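 HEK293 cells grown in DMEM with 10% FBS at 37 °C, 5% CO2, and treated with compound for 12 h. NAD+/NADH ratio measured in whole-cell extracts with a red-fluorescence NAD/NADH quantitation kit.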"}, "[4]": {"molecular_target": "T1, NAD-dependent protein deacetylase sirtuin-1 (Homo sapiens)", "test": "Activation of SIRT1 (unknown origin) at 10 to 20 ug/mL using Fluor de Lys-SIRT1 peptide by in vitro enzyme-based SIRT1-NAD/NADH assay", "in_short": "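SIRT1 enzyme at 0.02 U/μL in Tris-HCl pH 8.0 buffer with BSA, MgCl2, KCl and NaCl, preincubated with compound for 5 min at room temperature. Reaction started with 500 μM NAD+ and 100 μM Fluor de Lys-SIRT1 substrate (stock solution), run 1 h at room temperature. Quenched with Developer II plus 2 mM nicotinamide for 30 min, then fluorescence read at ex 360/em 450 nm. DMSO and no-enzyme controls.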"}, "[5]": {"molecular_target": "T1, NAD-dependent protein deacetylase sirtuin-1 (Homo sapiens)", "test": "Activation of flag-tagged SIRT1 (unknown origin) expressed in HEK293 cells at 10 to 20 ug/mL after 12 hrs by SIRT1-p53 luciferase reporter gene based assay", "type": "cell-based"}, "[6]": {"molecular_target": "T1, NAD-dependent protein deacetylase sirtuin-1 (Homo sapiens)", "test": "Activation of SIRT1 (unknown origin) expressed in HEK293 cells assessed as increase in NAD+/NADH ratio at 10 to 20 ug/mL after 12 hrs", "type": "cell-based", "in_short": "as §1"}}, "note": "The source made the active and inactive calls. The calls are words filed in the database; no cut-off is given here."}
{"smiles": "CC(C)=CCC[C@@](C)(O)[C@H]1CC[C@]2(C)[C@@H]1[C@H](O)C[C@@H]1[C@@]3(C)CC[C@H](O[C@@H]4O[C@H](CO)[C@@H](O)[C@H](O)[C@H]4O[C@@H]4O[C@H](CO)[C@@H](O)[C@H](O)[C@H]4O)C(C)(C)[C@@H]3CC[C@]12C", "values": [{"measurement": "Activity", "setting": "[1]", "result": "Dose-dependent effect"}]}
{"smiles": "CC(C)=CCC[C@](C)(O)[C@H]1CC[C@]2(C)[C@@H]1[C@H](O)C[C@@H]1[C@@]3(C)CC[C@H](O[C@@H]4O[C@H](CO)[C@@H](O)[C@H](O)[C@H]4O[C@@H]4O[C@H](CO)[C@@H](O)[C@H](O)[C@H]4O)C(C)(C)[C@@H]3CC[C@]12C", "values": [{"measurement": "Activity", "setting": "[1]", "result": "Active"}, {"measurement": "Activity", "setting": "[2]", "result": "Active"}, {"measurement": "Activity", "setting": "HEK293", "result": "Toxic"}, {"measurement": "Activity", "setting": "[3]", "result": "Active"}, {"measurement": "Activity", "setting": "[4]", "result": "Dose-dependent effect"}]}
{"smiles": "CC(C)=CCC[C@](C)(O)[C@H]1CC[C@]2(C)[C@@H]1C(=O)C[C@@H]1[C@@]3(C)CCC(=O)C(C)(C)[C@@H]3[C@@H](O)C[C@]12C", "values": [{"measurement": "Activity", "setting": "[5]", "result": "Active"}, {"measurement": "Activity", "setting": "[6]", "result": "Active"}, {"measurement": "Activity", "setting": "[4]", "result": "Dose-dependent effect"}]}
{"smiles": "CC(C)(O)/C=C/C[C@](C)(O)[C@H]1CC[C@]2(C)[C@@H]1C(=O)C[C@@H]1[C@@]3(C)CCC(=O)C(C)(C)[C@@H]3[C@@H](O)C[C@]12C", "values": [{"measurement": "Activity", "setting": "[5]", "result": "Active"}, {"measurement": "Activity", "setting": "[6]", "result": "Active"}, {"measurement": "Activity", "setting": "[4]", "result": "Dose-dependent effect"}]}
{"smiles": "CC(C)=CC/C=C(\\C)[C@H]1CC[C@]2(C)[C@@H]1[C@H](O)C[C@@H]1[C@@]3(C)CC[C@H](O)C(C)(C)[C@@H]3[C@@H](O)C[C@]12C", "values": [{"measurement": "Activity", "setting": "[2]", "result": "Active"}, {"measurement": "Activity", "setting": "HEK293", "result": "Toxic"}, {"measurement": "Activity", "setting": "[3]", "result": "Active"}, {"measurement": "Activity", "setting": "[4]", "result": "Dose-dependent effect"}]}
